For data set [1], the target named is Dipeptidyl peptidase 4 (Rattus norvegicus) (UniProt P14740). Kind of data set: Ex vivo percent inhibition of Dipeptidyl peptidase IV in rat plasma after 30 min at 4 umol/kg peroral dose. The class given is functional, cell-free.
The target is the same in data set [2]. Kind of data set: Ex vivo percent inhibition of Dipeptidyl peptidase IV in rat plasma after 4 hr at 4 umol/kg peroral dose. In kind it is functional, cell-free.
Data set [3] has the same target. Kind of data set: Ex vivo Dipeptidyl peptidase IV inhibition in rat plasma after 4 hr 4 umol/kg peroral dose. In kind it is functional, cell-free.
For data set [4], the target named is Cytochrome P450 3A4 (Homo sapiens, UniProt P08684). Kind of data set: Inhibitory concentration against Cytochrome 450 3A4. The class given is ADME.
Chain of Cytochrome P450 3A4 (P08684 whole entry): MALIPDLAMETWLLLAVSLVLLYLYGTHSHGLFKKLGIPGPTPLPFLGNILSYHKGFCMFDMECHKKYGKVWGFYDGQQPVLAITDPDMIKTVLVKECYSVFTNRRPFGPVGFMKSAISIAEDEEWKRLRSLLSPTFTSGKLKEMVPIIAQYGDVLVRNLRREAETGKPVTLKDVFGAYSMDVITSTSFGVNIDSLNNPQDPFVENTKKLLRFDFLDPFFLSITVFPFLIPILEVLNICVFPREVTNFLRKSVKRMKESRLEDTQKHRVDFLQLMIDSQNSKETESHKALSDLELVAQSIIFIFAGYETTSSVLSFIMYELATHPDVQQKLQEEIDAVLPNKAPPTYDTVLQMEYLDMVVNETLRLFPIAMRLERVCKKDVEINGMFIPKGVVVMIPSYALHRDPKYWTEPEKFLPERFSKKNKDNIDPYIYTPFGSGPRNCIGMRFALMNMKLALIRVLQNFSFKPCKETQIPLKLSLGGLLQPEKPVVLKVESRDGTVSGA
A short description of data set [5]: Oral bioavailability in rat. Particulars: in vivo. In kind it is ADME, organism-based. An outline of the steps: (§1)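 Fasted adult male Sprague-Dawley rats (250–300 g), jugular-cannulated, given 10 mg/kg in water as iv bolus or oral gavage (n = 2 per route); serial heparinized blood to 12 h, plasma acetonitrile-precipitated and quantified by LC/MS. AUC by trapezoidal (oral) or log-linear (iv) integration; F = mean oral AUC / mean iv AUC.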

Data set [6] has as its target Dipeptidyl peptidase 4 (Homo sapiens, UniProt P27487). Kind of data set: In vitro inhibition constant against human Dipeptidyl peptidase IV. The method, boiled down: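 Recombinant human DPP-IV expressed in CHO-DG44 cells, purified by anion exchange, gel filtration and MonoQ. […] IC50 from Hill fit (Morrison where needed), converted to Ki assuming competitive inhibition; mean ± SEM, ≥ triplicate.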

The target in data set [7] is Dipeptidyl peptidase 4 (Rattus norvegicus) (UniProt P14740). Kind of data set: Effective dose for inhibition of Dipeptidyl peptidase IV in prediabetic rat model after 4 hr. The class given is functional. The following applies: in the assay text read “fasted normal Sprague-Dawley rat” for “prediabetic rat model”. An outline of the steps: (§2)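 Fasted normal male Sprague-Dawley rats given oral doses; plasma (EDTA) taken 0.5, 2, 4 or 6 h postdose and DPP-IV activity read with fluorogenic Ala-Pro-AFC (0.1 mM, 50 mM Hepes/140 mM NaCl, ex 360/em 530 nm, initial 20 min rate). ED50 = 50% inhibitory dose from percent inhibition vs dose plot at each time point.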

The target is the same in data set [8]. Kind of data set: Effective dose for inhibition of Dipeptidyl peptidase IV in prediabetic rat model after 6 hr. The class given is functional. An outline of the steps:
as §2

For data set [9] the target is unchanged. Kind of data set: Effective dose for inhibition of Dipeptidyl peptidase IV in prediabetic rat model after 0.5 hr. In kind it is functional. The following applies: in the assay text read “fasted normal Sprague-Dawley rat model” for “prediabetic rat model”. An outline of the steps:
as §2

Data set [10] can be described thus: Half life in rat. The class given is ADME. Particulars: in vivo. The method, boiled down: as §1
Data set [11] has as its target Dipeptidyl peptidase 4 (Rattus norvegicus) (UniProt P14740). Kind of data set: Effective dose for inhibition of Dipeptidyl peptidase IV in prediabetic rat model after 2 hr. The class given is functional. Particulars: in the assay text read “fasted normal Sprague-Dawley rat” for “prediabetic rat model”. An outline of the steps: as §2

Chain of Dipeptidyl peptidase 4 (Rattus norvegicus) (P14740 whole entry, looked up): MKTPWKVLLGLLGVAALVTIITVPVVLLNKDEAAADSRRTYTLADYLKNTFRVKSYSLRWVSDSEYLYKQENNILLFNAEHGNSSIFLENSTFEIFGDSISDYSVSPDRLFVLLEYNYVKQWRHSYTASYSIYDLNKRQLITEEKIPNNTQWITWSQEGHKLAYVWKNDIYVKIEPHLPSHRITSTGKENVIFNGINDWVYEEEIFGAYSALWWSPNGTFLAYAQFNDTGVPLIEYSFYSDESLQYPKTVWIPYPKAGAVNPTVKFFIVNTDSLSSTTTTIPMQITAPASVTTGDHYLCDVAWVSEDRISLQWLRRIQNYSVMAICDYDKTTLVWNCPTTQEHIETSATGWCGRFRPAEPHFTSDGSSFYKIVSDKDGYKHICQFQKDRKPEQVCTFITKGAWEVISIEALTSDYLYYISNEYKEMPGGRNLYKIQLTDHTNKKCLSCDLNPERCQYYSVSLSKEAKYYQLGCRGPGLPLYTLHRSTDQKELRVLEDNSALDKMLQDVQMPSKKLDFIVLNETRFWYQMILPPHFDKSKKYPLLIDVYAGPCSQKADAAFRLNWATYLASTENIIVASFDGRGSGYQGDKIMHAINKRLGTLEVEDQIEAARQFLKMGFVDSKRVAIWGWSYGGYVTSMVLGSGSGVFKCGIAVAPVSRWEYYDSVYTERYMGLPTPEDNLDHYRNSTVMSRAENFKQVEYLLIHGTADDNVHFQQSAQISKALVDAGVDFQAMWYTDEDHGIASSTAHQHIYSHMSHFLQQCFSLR
Chain of Dipeptidyl peptidase 4 (P27487 whole entry): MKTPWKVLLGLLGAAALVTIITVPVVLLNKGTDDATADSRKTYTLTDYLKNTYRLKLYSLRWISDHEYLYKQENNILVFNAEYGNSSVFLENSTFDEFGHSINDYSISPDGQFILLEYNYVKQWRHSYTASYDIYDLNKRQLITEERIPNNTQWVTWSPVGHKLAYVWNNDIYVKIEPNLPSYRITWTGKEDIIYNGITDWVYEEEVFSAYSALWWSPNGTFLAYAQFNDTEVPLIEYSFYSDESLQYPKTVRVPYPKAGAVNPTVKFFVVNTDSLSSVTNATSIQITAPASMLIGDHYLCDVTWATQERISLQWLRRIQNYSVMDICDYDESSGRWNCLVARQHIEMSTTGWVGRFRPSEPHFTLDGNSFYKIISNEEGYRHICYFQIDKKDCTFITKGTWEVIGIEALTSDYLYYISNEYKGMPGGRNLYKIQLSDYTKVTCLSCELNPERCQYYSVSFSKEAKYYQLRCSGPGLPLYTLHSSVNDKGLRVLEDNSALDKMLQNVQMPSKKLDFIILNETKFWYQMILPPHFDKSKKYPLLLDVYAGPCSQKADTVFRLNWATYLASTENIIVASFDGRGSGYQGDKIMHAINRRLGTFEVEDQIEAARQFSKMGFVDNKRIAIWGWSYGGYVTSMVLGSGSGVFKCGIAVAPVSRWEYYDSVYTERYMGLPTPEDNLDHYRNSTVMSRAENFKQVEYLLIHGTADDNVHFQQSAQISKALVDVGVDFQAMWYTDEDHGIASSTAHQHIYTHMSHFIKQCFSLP

By inhibition is commonly meant the drop in the measured response relative to a control, in per cent. `C=CC1([C@H](N)C(=O)N2[C@H](C#N)C[C@@H]3C[C@@H]32)CCCCC1`: the inhibition in data set [1] worked out at 76%; in [2] it was 60%.

For `CCC1([C@H](N)C(=O)N2[C@H](C#N)C[C@@H]3C[C@@H]32)CCCC1`, the inhibition in [1] is 40%; in data set [2] it was 44%.

Take `CCC(C)(C)[C@H](N)C(=O)N1[C@H](C#N)C[C@@H]2C[C@@H]21`: the inhibition in [1] and in data set [2] was 0% in each case.

Usually IC50 stands for the concentration that inhibits the measured activity by half. The low end stands for inhibition by little substance, the high end for a need for much substance. In general, bioavailability refers to dose-corrected exposure relative to a reference, in per cent. Low values mean poor availability, high ones good availability. For the compound `N#C[C@@H]1C[C@@H]2C[C@@H]2N1C(=O)[C@@H](N)C12CC3CC(CC(C3)C1)C2`, the results for the inhibition in data set [1] and in data set [3] were 84% and 83%, respectively. Also, in [4], half-maximal inhibition (IC50) required 20 µM. The bioavailability in data set [5] is 2%.

For `C=CC(C)(C)[C@H](N)C(=O)N1[C@H](C#N)C[C@@H]2C[C@@H]21`, the inhibition was 13% in data set [1] and 10% in [2].

`N#C[C@@H]1C[C@@H]2C[C@@H]2N1C(=O)[C@@H](N)C12CC3CC(O)(CC(O)(C3)C1)C2`: the inhibition stood at 62% in data set [1] and 57% in data set [3].

As a reminder, the Ki is a dissociation constant, usually derived from enzyme kinetics or from competition with a known ligand. Read a low Ki as a stronger hold on the target. For `C=CC1([C@H](N)C(=O)N2[C@H](C#N)C[C@@H]3C[C@@H]32)CCCC1`, the inhibition in data set [1] was 71%; in data set [2], 64%. The compound also had a Ki in [6] of 0.0039 µM. The compound further showed a bioavailability in data set [5] of 5.3%.

One may read the ED50 as the dose that gives a 50% effect, or the effect in half of the subjects. The low end stands for greater potency, the high end for weaker potency. What is called half-life is the time needed for the level to fall by half in the phase considered. A higher half-life goes with slow loss. Take `N#C[C@@H]1C[C@@H]2C[C@@H]2N1C(=O)[C@@H](N)C12CC3CC(CC(O)(C3)C1)C2` [SAXAGLIPTIN ANHYDROUS]: the inhibition in [1] and in data set [3] was 87% in each case. Further, the 50% effective dose (ED50) in data set [7] amounted to 0.3 µmol/kg; in data set [8] (in the assay text read “fasted normal Sprague-Dawley rat model” for “prediabetic rat model”), 0.5 µmol/kg; in data set [9], 0.12 µmol/kg; in data set [11], 0.2 µmol/kg. The compound further had a half-life in data set [10] of 2.1 h. Also, in data set [5], the bioavailability came to 75%.

Regarding `C=CC(CC)(CC)[C@H](N)C(=O)N1[C@H](C#N)C[C@@H]2C[C@@H]21`, the results for the inhibition in [1] and in data set [2] were 39% and 20%, respectively.

Turning to `N#C[C@@H]1C[C@@H]2C[C@@H]2N1C(=O)[C@@H](N)C12CC3CC(CC(F)(C3)C1)C2`, the inhibition in data set [1] worked out at 80%; in data set [3], 61%.

`N#C[C@@H]1C[C@@H]2C[C@@H]2N1C(=O)[C@@H](N)C1(CO)CCCCC1`: the values for the inhibition in data set [1] and in [2] were 17% and 8%, respectively.

In the case of `N#C[C@@H]1C[C@@H]2C[C@@H]2N1C(=O)[C@@H](N)C1(CO)CCCC1`, the figures for the inhibition in data set [1] and in data set [2] were 69% and 56%, respectively. The ED50 in data set [7] was determined as 5 µmol/kg; in data set [8] (in the assay text read “fasted normal Sprague-Dawley rat” for “prediabetic rat model”), 11 µmol/kg; in [9], 0.4 µmol/kg; in data set [11], 3.2 µmol/kg. This compound also showed a bioavailability in data set [5] of 59%.

`C=CC1([C@H](N)C(=O)N2[C@H](C#N)C[C@@H]3C[C@@H]32)CCC1`: the inhibition was 42% in [1] and 32% in data set [2].

Take `C=CC1([C@H](N)C(=O)N2[C@H](C#N)C[C@@H]3C[C@@H]32)CCCCCC1`: the figures for the inhibition in [1] and in [2] were 77% and 66%, respectively.

Take `N#C[C@@H]1C[C@@H]2C[C@@H]2N1C(=O)[C@@H](N)C1(CO)CCC1`: the inhibition in data set [1] was found to be 36%; in data set [2], 17%.
